# Assays:
# Type in all cases: biochemical
# [1] = target: T1, aldose reductase (Rattus norvegicus, UniProt P07943); test: aldose reductase inhibition assay
# [2] = target: α-glucosidase (Saccharomyces cerevisiae, UniProt P53341); test: inhibitory kinetic assay on α-glucosidase
# [3] = target: T1, aldose reductase; test: inhibitory kinetic assay on aldose reductase
# In short: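 Aldose reductase from rat lens tissue. Reactions held NADPH (0.3 mM), phosphate buffer (100 mM, pH 6.2) and lithium sulfate (0.6 mM), with DL-glyceraldehyde substrate at several concentrations, with or without test compound, at 37 °C for 10 min. NADPH decrease was read at 340 nm. Rates were fitted by nonlinear Michaelis–Menten regression with Lineweaver–Burk, Dixon and slope secondary plots to derive Km, Vmax and Ki.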
# Sequence of α-glucosidase (P53341 whole entry): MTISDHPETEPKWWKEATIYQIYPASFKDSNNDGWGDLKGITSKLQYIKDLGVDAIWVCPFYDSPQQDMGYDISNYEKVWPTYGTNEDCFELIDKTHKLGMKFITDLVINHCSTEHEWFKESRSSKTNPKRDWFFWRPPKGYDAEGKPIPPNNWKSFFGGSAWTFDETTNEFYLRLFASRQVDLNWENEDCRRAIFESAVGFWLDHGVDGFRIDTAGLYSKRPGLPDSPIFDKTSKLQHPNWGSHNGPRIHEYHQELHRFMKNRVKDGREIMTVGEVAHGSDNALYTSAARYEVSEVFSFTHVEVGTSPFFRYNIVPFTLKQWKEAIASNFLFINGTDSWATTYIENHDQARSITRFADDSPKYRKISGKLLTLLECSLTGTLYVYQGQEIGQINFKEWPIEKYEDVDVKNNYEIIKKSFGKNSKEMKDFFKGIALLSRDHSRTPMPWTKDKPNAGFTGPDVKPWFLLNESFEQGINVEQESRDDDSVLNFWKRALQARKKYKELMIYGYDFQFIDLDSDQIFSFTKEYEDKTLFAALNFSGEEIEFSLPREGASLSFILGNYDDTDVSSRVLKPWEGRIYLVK
"effect on aldose reductase inhibition (in words) ([1]; 0–10 mM tested, data not shown)",Structure (SMILES),IC50 [1],Ki [2],"inhibition type against α-glucosidase ([2]; Vmax decreased, Km fixed)",Ki [3],"inhibition type against aldose reductase ([3]; Vmax decreased, Km fixed)"
weak effect,COc1cc(/C=C/c2ccc(O)cc2)cc(OC)c1 [pterostilbene],–,–,–,–,–
–,"COc1cc(O)cc(/C=C/c2ccc(O)cc2)c1 [pinostilbene, 3-methoxy-4′,5-dihydroxy-trans-stilbene]",55.4 ± 4.31 µM,14.3 ± 1.49 µM,noncompetitive-type inhibition,60 ± 4.64 µM,noncompetitive-type inhibition
